Laboratory results taken from ChEMBL document CHEMBL5150051, “Identification and Characterization of a Novel Indoleamine 2,3-Dioxygenase 1 Protein Degrader for Glioblastoma” (J Med Chem, 2022).
The source made the active and inactive calls. No cut-off for these calls is given here.

Key:
[1] = Drug uptake in C57BL/6 mouse pancreas at 100 mg/kg, ip treated 5 days/week for 3 weeks by LC/MS/MS analysis; type: ADME, organism-based; details: in vivo, 504 h
[2] = target: T1, Protein cereblon/Indoleamine 2,3-dioxygenase 1 (Homo sapiens, UniProt P14902+Q96SW2); test: Protac activity at CRBN/IDO1 non-enzyme mediated NF-kappaB signal in IFNgamma-stimulated human U87 cells assessed as decrease in p65 phosphorylation at 0.1 to 10 uM measured after 24 hrs Western blotting assay; type: cell-based; details: dose 0.1-10 µM
T1 sequence (P14902 whole entry, looked up): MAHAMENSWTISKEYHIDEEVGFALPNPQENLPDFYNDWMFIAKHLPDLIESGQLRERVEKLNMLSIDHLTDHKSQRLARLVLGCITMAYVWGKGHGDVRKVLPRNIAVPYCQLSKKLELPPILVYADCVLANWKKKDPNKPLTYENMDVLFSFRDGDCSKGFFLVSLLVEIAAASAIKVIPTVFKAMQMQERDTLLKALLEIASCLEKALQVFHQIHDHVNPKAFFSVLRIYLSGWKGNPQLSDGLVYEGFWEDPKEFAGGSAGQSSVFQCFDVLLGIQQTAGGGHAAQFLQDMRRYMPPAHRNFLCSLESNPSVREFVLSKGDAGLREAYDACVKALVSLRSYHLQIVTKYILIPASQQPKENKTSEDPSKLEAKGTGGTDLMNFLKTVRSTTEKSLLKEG
T1 sequence (Q96SW2 whole entry, looked up): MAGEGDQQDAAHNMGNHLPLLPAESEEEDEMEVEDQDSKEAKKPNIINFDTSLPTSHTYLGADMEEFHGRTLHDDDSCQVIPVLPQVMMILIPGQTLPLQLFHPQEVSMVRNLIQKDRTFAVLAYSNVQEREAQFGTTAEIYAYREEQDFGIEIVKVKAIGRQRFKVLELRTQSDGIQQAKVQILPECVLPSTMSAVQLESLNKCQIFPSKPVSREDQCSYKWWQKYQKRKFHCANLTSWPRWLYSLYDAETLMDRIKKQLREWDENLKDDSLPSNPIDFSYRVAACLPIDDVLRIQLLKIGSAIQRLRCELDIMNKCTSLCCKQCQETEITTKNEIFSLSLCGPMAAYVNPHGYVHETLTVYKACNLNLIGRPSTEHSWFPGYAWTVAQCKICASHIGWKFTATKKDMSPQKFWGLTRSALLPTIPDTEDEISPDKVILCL
How it was run: (§1)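 IFNγ-stimulated cells were induced for 24 h, then treated at several concentrations for 24 h. Lysates were western blotted for IDO1, phospho-p65, total p65 and GAPDH.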

[3] = target: T1, Protein cereblon/Indoleamine 2,3-dioxygenase 1; test: Protac activity at CRBN/IDO1-HA expressed in human U87 cells assessed as IDO1 degradation in intracellular nuclear compartment measured at 1 to 10 uM after 24 hrs by Western blotting analysis; type: subcellular; details: Nucleus, dose 1-10 µM
[4] = target: T1, Protein cereblon/Indoleamine 2,3-dioxygenase 1; test: Protac activity at CRBN/IDO1 in IFNgamma-stimulated human OVCAR-5 cells assessed as decrease in kynurenine level at 10 uM measured after 24 hrs by Ehrlich's test; type: cell-based
[5] = target: T1, Protein cereblon/Indoleamine 2,3-dioxygenase 1; test: Protac activity at IDO1/CRBN in IFNgamma-stimulated human PBMC cells isolated form GBM patient assessed as IDO1 degradation by measuring decrease in intracellular protein level measured after 24 hrs by Western blotting analysis; type: cell-based; details: DDE = dose-dependent effect
[6] = target: T1, Protein cereblon/Indoleamine 2,3-dioxygenase 1; test: Protac activity at CRBN/IDO1 non-enzyme mediated NF-kappaB signal in IFNgamma-stimulated human MDA-MB-231 cells assessed as decrease in p65 phosphorylation at 0.1 to 10 uM measured after 24 hrs Western blotting assay; type: cell-based; details: dose 0.1-10 µM; how it was run: as §1
[7] = target: T1, Protein cereblon/Indoleamine 2,3-dioxygenase 1; test: Protac activity at CRBN/IDO1 in enzyme-null cDNA transfected in human U87 cells assessed as IDO1 degradation by measuring decrease in protein level measured at 0.1 to 10 uM after 24 hrs by Western blotting analysis; type: cell-based; details: dose 0.1-10 µM
[8] = Drug uptake in C57BL/6 mouse brain at 10 to 100 mg/kg, ip treated 5 days/week for 3 weeks by LC/MS/MS analysis; type: ADME, organism-based; details: in vivo, 504 h, dose 10-100 mg/kg
How it was run: (§2)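 Male C57BL/6 mice dosed ip at 10, 25, 50 or 100 mg/kg, 5 days/week for 3 weeks, alongside vehicle. After 3 weeks, serum and brain homogenate were analysed by mass spectrometry for drug level; mean ± SEM, n = 3 mice/dose.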

[9] = Drug uptake in C57BL/6 mouse liver at 100 mg/kg, ip treated 5 days/week for 3 weeks by LC/MS/MS analysis; type: ADME, organism-based; details: in vivo, 504 h
[10] = target: T1, Protein cereblon/Indoleamine 2,3-dioxygenase 1; test: Protac activity at IDO1/CRBN in human U87 cells assessed as decrease in phosphorylated p65 in nucleus at 1 to 10 uM measured after 24 hrs by Western blot analysis; type: cell-based; details: dose 1-10 µM
How it was run: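 Cytoplasmic and nuclear fractions prepared from U87 cells after 24 h treatment with DMSO or compound. Fractions blotted for IDO1, phospho-p65 and total p65, with HDAC2 as nuclear marker and tubulin as cytoplasmic marker.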

[11] = Half life in C57BL/6 mouse brain at 25 mg/kg, ip; type: ADME, organism-based
[12] = Drug uptake in C57BL/6 mouse serum at 10 to 100 mg/kg, ip treated 5 days/week for 3 weeks by LC/MS/MS analysis; type: ADME, organism-based; details: in vivo, 504 h, dose 10-100 mg/kg; how it was run: as §2
Mus musculus = test: In vivo Protac activity at IDO1/CRBN in luciferase-modified GL261 cells engrafted mouse cancer model assessed as increase in survival time measured at 25 mg/kg, ip treated 14 days post tumor implantation; details: time 14 day
[13] = target: T1, Protein cereblon/Indoleamine 2,3-dioxygenase 1; test: Protac activity at CRBN/IDO1 in IFNgamma-stimulated human U87 cells assessed as decrease in kynurenine level measured after 24 hrs by Ehrlich's test; type: cell-based; details: DDE = dose-dependent effect
How it was run: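 U87 or GBM43 cells given compound together with 50 ng/mL IFNγ for 24 h. Supernatant kynurenine was measured with Ehrlich's reagent. Cells cultured without IFNγ served as control.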

[14] = target: T1, Protein cereblon/Indoleamine 2,3-dioxygenase 1; test: Protac activity at IDO1/CRBN in IFNgamma-stimulated human SK-OV-3 cells assessed as IDO1 degradation by measuring decrease in intracellular protein level measured after 24 hrs by Western blotting analysis; type: cell-based; details: dose 1-10 µM, DDE = dose-dependent effect
[15] = target: T1, Protein cereblon/Indoleamine 2,3-dioxygenase 1; test: Protac activity at IDO1/CRBN in IFNgamma-stimulated human OVCAR-5 cells assessed as IDO1 degradation by measuring decrease in intracellular protein level measured after 24 hrs by Western blotting analysis; type: cell-based; details: dose 1-10 µM, DDE = dose-dependent effect
[16] = Drug uptake in C57BL/6 mouse liver at 50 mg/kg, ip treated 5 days/week for 3 weeks by LC/MS/MS analysis; type: ADME, organism-based; details: in vivo, 504 h
[17] = Drug uptake in C57BL/6 mouse brain at 25 mg/kg, ip measured after 6 hrs by equilibrium dialysis; type: ADME, organism-based; details: in vivo
How it was run: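 C57BL/6 mice received a single 25 mg/kg ip dose. Serum and brain were sampled at 0 to 24 h and the drug was quantified by mass spectrometry (n = 3 mice/dose). Binding to mouse brain homogenate was measured by 6 h equilibrium dialysis.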

[18] = target: T1, Protein cereblon/Indoleamine 2,3-dioxygenase 1; test: Protac activity at CRBN/IDO1 non-enzyme mediated p65 phosphorylation in enzyme-null cDNA transfected in IFNgamma-stimulated human U87 cells measured at 0.1 to 10 uM after 24 hrs by Western blotting analysis; type: cell-based; details: dose 0.1-10 µM
[19] = Drug uptake in C57BL/6 mouse intestine at 100 mg/kg, ip treated 5 days/week for 3 weeks by LC/MS/MS analysis; type: ADME, organism-based; details: in vivo, 504 h
Ido1/Crbn (Mus musculus) = Ido1/Crbn (Mus musculus) (UniProt P28776+Q8C7D2); test: Protac activity at IDO1/CRBN in IFNgamma-stimulated mouse GL261 cells assessed as IDO1 degradation by measuring decrease in intracellular protein level measured after 24 hrs by Western blotting analysis; type: cell-based; details: dose 1-10 µM, DDE = dose-dependent effect
Chain of Ido1/Crbn (Mus musculus) (P28776 whole entry, looked up): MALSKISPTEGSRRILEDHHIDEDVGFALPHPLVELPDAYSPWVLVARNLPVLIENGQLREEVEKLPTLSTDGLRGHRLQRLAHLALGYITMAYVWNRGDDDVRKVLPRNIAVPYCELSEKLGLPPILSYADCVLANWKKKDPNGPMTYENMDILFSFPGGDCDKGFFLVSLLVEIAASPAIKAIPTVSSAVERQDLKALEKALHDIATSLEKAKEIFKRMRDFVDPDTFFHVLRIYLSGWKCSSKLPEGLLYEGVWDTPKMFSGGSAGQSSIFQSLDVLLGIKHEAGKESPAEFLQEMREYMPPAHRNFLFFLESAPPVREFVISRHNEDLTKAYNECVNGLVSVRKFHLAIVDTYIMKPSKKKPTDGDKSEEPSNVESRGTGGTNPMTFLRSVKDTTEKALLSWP
Chain of Ido1/Crbn (Mus musculus) (Q8C7D2 whole entry, looked up): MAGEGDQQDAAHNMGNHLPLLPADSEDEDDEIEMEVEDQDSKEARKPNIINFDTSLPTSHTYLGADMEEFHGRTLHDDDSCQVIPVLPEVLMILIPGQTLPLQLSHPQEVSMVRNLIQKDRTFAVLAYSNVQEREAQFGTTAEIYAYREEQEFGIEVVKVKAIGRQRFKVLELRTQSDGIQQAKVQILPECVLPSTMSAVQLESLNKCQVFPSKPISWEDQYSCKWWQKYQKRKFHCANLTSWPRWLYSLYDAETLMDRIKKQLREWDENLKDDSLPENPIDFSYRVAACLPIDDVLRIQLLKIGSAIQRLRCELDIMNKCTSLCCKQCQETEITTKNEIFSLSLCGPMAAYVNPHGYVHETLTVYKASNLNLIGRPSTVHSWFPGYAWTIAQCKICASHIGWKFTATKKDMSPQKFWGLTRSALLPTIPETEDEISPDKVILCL

[20] = target: T1, Protein cereblon/Indoleamine 2,3-dioxygenase 1; test: Protac activity at CRBN/IDO1 non-enzyme mediated NF-kappaB signal in IFNgamma-stimulated human GBM43 cells assessed as decrease in p65 phosphorylation at 0.1 to 10 uM measured after 24 hrs Western blotting assay; type: cell-based; details: GBM43 cell, dose 0.1-10 µM; how it was run: as §1
[21] = target: T1, Protein cereblon/Indoleamine 2,3-dioxygenase 1; test: Protac activity at IDO1/CRBN in IFNgamma-stimulated human PANC-1 cells assessed as IDO1 degradation by measuring decrease in intracellular protein level measured after 24 hrs by Western blotting analysis; type: cell-based; details: dose 1-10 µM, DDE = dose-dependent effect
[22] = target: T1, Protein cereblon/Indoleamine 2,3-dioxygenase 1; test: Protac activity at IDO1/CRBN in IFNgamma-stimulated human CD18 cells assessed as IDO1 degradation by measuring decrease in intracellular protein level measured after 24 hrs by Western blotting analysis; type: cell-based; details: CD18 cell, DDE = dose-dependent effect
[23] = target: T1, Protein cereblon/Indoleamine 2,3-dioxygenase 1; test: Binding affinity to CRBN/IDO1 (unknown origin) assessed as ternary complex affinity by bio-layer interferometry assay; type: protein assay
How it was run: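 For the ternary complex, compound was preincubated with a 25-fold molar excess of CRBN, and binding of this binary complex to IDO1 was followed in real time.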

[24] = target: T1, Protein cereblon/Indoleamine 2,3-dioxygenase 1; test: Protac activity at CRBN/IDO1 in human U87 cells assessed as decrease in phosphorylated NF-kappaB p65 in nucleus at 1 to 10 uM measured after 24 hrs by Western blot analysis; type: cell-based; details: dose 1-10 µM
[25] = target: Indoleamine 2,3-dioxygenase 1 (Homo sapiens, UniProt P14902); test: Inhibition of human IDO1 expressed in Escherichia coli BL21(DE3) using D-tryptophan as substrate assessed as formation of kynurenine production; details: DDE = dose-dependent effect
Chain of Indoleamine 2,3-dioxygenase 1 (P14902 whole entry, looked up): as the sequence (P14902 whole entry, looked up) above

## C[C@@H](C(=O)Nc1ccc(OC2CCN(C(=O)CCOCCOCCNc3cccc4c3C(=O)N(C3CCC(=O)NC3=O)C4=O)CC2)cc1)[C@H]1CC[C@@H](c2ccnc3ccc(F)cc32)CC1 (some centres not stated)
[1]
  Drug uptake: Active
[2]
  Activity: Active
[3]
  Activity: Active
[4]
  inhibition: Active
[5]
  Activity: Dde
[6]
  inhibition: Active
[7]
  Activity: Active
[8]
  Drug uptake: Active
[9]
  Drug uptake: Active
[10]
  Activity: Active
[11]
  half-life: 8.3 h
[12]
  Drug uptake: Active
Mus musculus
  Time: 45 days
[13]
  inhibition: Dde
[14]
  Activity: Dde
[15]
  Activity: Dde
[16]
  Drug uptake: Active
[17]
  Drug uptake: 99.8%
[18]
  inhibition: Active
[19]
  Drug uptake: Active
Ido1/Crbn (Mus musculus)
  Activity: Dde
[20]
  inhibition: Active
[21]
  Activity: Dde
[22]
  Activity: Dde
[23]
  K: 117 nM
[24]
  Activity: Active
[25]
  Activity: Dde
